Sampled rows, rich in hits. Any-hit rate of the full collection: about 3.7%.
KCNK9 block: KCNK9 potassium channel inhibitors, primary screen, HEK293 cells, thallium flux; Potassium channel subfamily K member 9 (Homo sapiens), Q9NPC2; FluxOR thallium flux fluorescence; hits give low values; B-score at 10 µM; 310,000 compounds, 1.2% hits; AID 488922, 2010;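 active means ratio B-score over 3 SD below the library mean, with starting fluorescence within 5 SD of its mean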;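 further: negative B-score means less thallium flux so channel inhibition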
Target sequence (Q9NPC2 whole entry, looked up): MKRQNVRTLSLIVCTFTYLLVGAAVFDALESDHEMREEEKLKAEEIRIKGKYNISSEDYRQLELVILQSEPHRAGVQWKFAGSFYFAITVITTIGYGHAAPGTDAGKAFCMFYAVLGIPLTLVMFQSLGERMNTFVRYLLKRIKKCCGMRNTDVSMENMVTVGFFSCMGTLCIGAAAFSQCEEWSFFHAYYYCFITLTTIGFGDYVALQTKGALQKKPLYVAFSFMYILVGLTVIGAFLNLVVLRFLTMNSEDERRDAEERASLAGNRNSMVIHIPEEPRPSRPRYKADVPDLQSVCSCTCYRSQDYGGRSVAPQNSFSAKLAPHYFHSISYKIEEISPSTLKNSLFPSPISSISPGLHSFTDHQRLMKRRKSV
KCNK3 block: human KCNK3 channel inhibitors, primary screen, CHO cells, FluxOR thallium flux, B-score; B-score at 10 µM; Potassium channel subfamily K member 3 (Homo sapiens), O14649; FluxOR fluorescence; hits give low values; 340,000 compounds, 0.84% hits; AID 602410, 2012;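 active means B-score under library mean minus 4 SD, starting fluorescence ratio at most library mean plus 5 SD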;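 further: more negative B-score means stronger inhibition of thallium flux through KCNK3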
KCNQ1 pot: potentiators or activators of KCNQ1 channel, primary screen, cell-based, thallium flux, high-throughput; CHO-K1 KCNQ1, thallium flux FluxOR fluorescence; hits give high values; B-score at 10 µM; 310,000 compounds, 0.35% hits; AID 2648, 2010;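 active means fluorescence ratio B-score, a plate-corrected score, at least three library SD, with initial intensity B-score within 5 SD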
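Assay system: stable KCNQ1 CHO-K1 line; medium: assay buffer, equal DMSO in all wells; timing: 90 min dye loading and 20 min compound exposure, both at room temperature; technique: kinetic FluxOR thallium fluorescence, 10-s 1-Hz baseline, 110-s post-stimulus read; read-out basis: B score of baseline-normalized fluorescence ratio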
hERG protect: hERG rescue from dofetilide block, primary screen, cell-based, CHO-hERG, FluxOR thallium flux, dofetilide IC70; 310,000 compounds, 0.51% hits; dofetilide IC70 present; Voltage-gated inwardly rectifying potassium channel KCNH2 (Homo sapiens), Q12809; activation (rescue from dofetilide block), less the hit threshold, % at 10 µM; AID 1511, 2009;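 active means activation above the mean of controls blocked by dofetilide plus 5 SD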;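 further: thallium influx through hERG after potassium depolarization seen as dye fluorescence rise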
KCNQ1 block: inhibitors of human KCNQ1 channel, primary screen, cell-based, thallium flux, high-throughput. Potassium voltage-gated channel subfamily KQT member 1 (Homo sapiens), P51787. CHO-K1 KCNQ1, FluxOR thallium flux fluorescence; hits give high values. B-score at 10 µM. 310,000 compounds, 1.3% hits;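 active means compounds whose thallium flux B-score, printed positive for inhibition, exceeds three library SD while starting fluorescence stays within three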;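 further: channel opened by potassium depolarization with thallium stimulus after 20 min compound exposure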
Kir21 block: inhibitors of mouse Kir2.1 inward-rectifier potassium channel. Inward rectifier potassium channel 2 (Mus musculus), P35561. HEK293-Kir2.1, FluxOR thallium flux fluorescence; hits give low values. B-score at 10 µM. 310,000 compounds, 0.85% hits. AID 1672, 2009;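 active means fluorescence ratio B-score at or below minus 3 SD of library scores, with starting-brightness B-score within 2 SD, cut at about -4.2 in these data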;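 further: channel flux triggered by added potassium and thallium sulfate stimulus; B-score of peak minus minimum fluorescence over baseline after thallium stimulus; more negative B-score means stronger Kir2.1 block with less thallium influx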
KCNK3 inh conf: retest of human KCNK3 channel inhibitors, confirmation, CHO cells, FluxOR thallium flux, triplicate. shares compounds with KCNK3 block. FluxOR fluorescence; 0% buffer, 100% carvedilol maximal block. ratio percent of control, % at 10 µM. 2,400 compounds, 99% hits;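 active means ratio percent of control, averaged over triplicates, above buffer control mean plus 5 SD, cut at about 64% in these data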;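 further: ratio is the fluorescence rise from min to max over baseline after thallium stimulus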
KCNK3 noninduced: thallium flux inhibition in non-induced cells, primary screen, counter-screen for KCNK3 inhibitor project, cell-based, non-induced KCNK3 line, FluxOR thallium, triplicate; shares compounds with KCNK3 block; thallium flux ratio (lower = more inhibition) at 10 µM; 2,400 compounds, 40% hits; non-induced KCNK3 parental cells; hits give low values;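 active means thallium flux ratio, averaged over three wells, more than 5 SD below the buffer control mean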;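 further: host cells are CHO cells without KCNK3 induction; ratio is peak minus trough fluorescence over baseline then normalized to buffer controls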
* marks the source's active call; other numbers are inactive results; i = inactive; / = not tested or not shown.

SMILES | KCNK9 block | KCNK3 block | KCNQ1 pot | hERG protect | KCNQ1 block | Kir21 block | KCNK3 inh conf | KCNK3 noninduced
O=C(N/N=C/c1cccc(Oc2ccccc2)c1)c1ccccc1Br | i | -12* | i | 1 | i | -1.9 | 91* | i
Cc1ccc(OCC(O)CN2CCN(Cc3ccc4c(c3)OCO4)CC2)cc1C (configuration not stated) | i | i | i | -6 | i | -0.09 | / | /
CCn1cnc2c1c(=O)n(CC(=O)N1CCc3ccccc31)c(=O)n2Cc1ccccc1 | i | i | i | -13 | i | 0.69 | / | /
NN=C1c2ccccc2C(=O)C1C(=O)C(c1ccccc1)c1ccccc1 (configuration not stated) | / | -14* | / | / | / | / | 138* | 0.097*
O=C(CCS(=O)(=O)c1ccc(Br)cc1)Nc1ccc(Br)cc1F | i | i | i | -5 | i | 0.23 | / | /
CC1(C)c2[nH]c3ccccc3c2C[C@@H]2C(=O)N(Cc3ccccc3)C(=O)N21 | i | i | i | -10 | i | -0.73 | / | /
S=C(NCCc1ccccc1)Nc1ccc(Nc2ccccc2)cc1 | i | -9.3* | i | -7 | i | -0.03 | 126* | 0.13*
CCN(CC)S(=O)(=O)c1cc(C(=O)OCC(=O)Nc2cccc(Br)c2)ccc1F | i | i | i | -13 | i | -0.23 | / | /
COC(=O)CSc1nnc(-c2cccnc2)n1-c1cc(OC)cc(OC)c1 | i | i | i | -10 | i | -0.13 | / | /
Cc1ccc(NC(=S)N(CCN2CCOCC2)Cc2cc3cc4c(cc3[nH]c2=O)OCO4)cc1 | i | -11* | i | -12 | i | 0.02 | 92* | i
O=C(c1ccccc1)C1CCN(C(=O)C2CCC(=O)N(Cc3ccccc3F)C2)CC1 (configuration not stated) | i | i | i | -3 | i | 0.44 | / | /
Cc1ccccc1-c1cc(-c2ccccc2O)on1 | i | -9.2* | i | -7 | i | 1.4 | 118* | i
CC1CCN(C(=O)Nc2cccc(NC(=O)N3CCC(C)CC3)c2)CC1 | i | -9* | i | 1 | i | 1.2 | 112* | i
N#Cc1cc2c(nc1SCc1ccc(Cl)nc1)CCCCC2 | -7* | -11* | i | -14 | i | 2.1 | 116* | 0.16*
O=C(C1CCCN(S(=O)(=O)c2cccc3nsnc23)C1)N1CC=C(c2ccccc2)CC1 (configuration not stated) | / | -15* | / | / | / | / | 115* | i
Cc1oc(-c2ccccc2)cc1C(=O)Nc1cccc2ccccc12 | i | -11* | i | -9 | i | 0.36 | 119* | 0.16*
CCCOC(=O)/C(=C\C=C\c1ccccc1)NC(=O)c1ccccc1 | i | -10* | i | -7 | i | 0.49 | 147* | 0.15*
Cn1nc(C(F)(F)F)c(CNC(=O)C(C)(C)CCl)c1N1CCOCC1 | i | i | i | -10 | i | -0.55 | / | /
CCn1nnc(NC(=O)COc2ccc(C3CCCCC3)cc2)n1 | i | -9.7* | i | -15 | i | 0.54 | 94* | 0.16*
CCN(CC)C(=O)Oc1nnc(SC(C)C)n1-c1ccc(Cl)cc1 | i | -9.6* | i | -10 | i | -1.1 | 86* | i
COc1cc(/C=C(\NC(=O)c2cc(OC)c(OC)c(OC)c2)C(=O)NC(C(=O)O)c2ccccc2)cc(OC)c1OC (configuration not stated) | i | i | i | -8 | i | -0.83 | / | /
Cc1ccc(S(=O)(=O)N(C)CC(=O)NNC(=O)Cc2cccc(F)c2)cc1 | / | i | / | / | / | / | / | /
O=C(Nc1ccccc1)Nc1ccc(Br)cc1F | i | i | i | -11 | i | -0.79 | / | /
COc1ccccc1-c1nc2c3ccccc3nc(=S)n2[nH]1 | i | i | i | -9 | i | 0.71 | / | /
COc1ccccc1-c1cccc([C@@H]2C[C@H]3[C@H](CON3C)CN2C(=O)CCc2ccccc2)c1 | / | i | / | / | / | / | / | /
SMILES | KCNK9 block | KCNK3 block | KCNQ1 pot | hERG protect | KCNQ1 block | Kir21 block | KCNK3 inh conf | KCNK3 noninduced
CC(Nc1nc(-c2cccnc2)nc2ccccc12)c1ccc(F)cc1 (configuration not stated) | -7.9* | -17* | i | -17 | 8* | -2.6 | 125* | i
COc1ccc(CN(C)C(=O)c2cnc(OC)cc2C(F)(F)F)c(OC)c1 | i | i | i | -8 | i | -0.45 | / | /
COCCn1c(C)cc(/C=N/NC(=O)c2cc3ccccc3cc2O)c1C | / | i | / | / | / | / | / | /
COc1cccc(CN(C)C(=O)c2cc(COc3ccc4ncccc4c3)on2)c1 | i | -9.8* | i | -19 | i | -1.9 | 120* | i
N=C1/C(=C/c2cccs2)C(=O)N=C2SN=C(SCc3ccccc3)N12 | i | i | i | -10 | i | -3.7 | / | /
CSc1ncccc1C(=O)OCC(=O)N1CC(=O)Nc2ccccc21 | / | i | / | / | / | / | / | /
CC(=O)NN1C(=O)/C(=C\c2ccc(O)cc2)SC1=S | i | i | i | -5 | i | -1.8 | / | /
CCc1cccc2c(C(=O)CN3C(=O)N(C)C4(CCCCC4)C3=O)c[nH]c12 | / | i | / | / | / | / | / | /
COc1ccc(OC)c(-c2csc(NC(=O)Cc3ccccc3)n2)c1 | i | -9.4* | i | -8 | i | 2.5 | 125* | 0.15*
CCc1ccc(-c2cc(C)no2)cc1S(=O)(=O)N1CCN(c2ccccc2OC)CC1 | i | -9.6* | i | -13 | i | 1.1 | 83* | 0.15*
CN(C)CCC(=O)N1c2ccccc2Sc2ccc(C(F)(F)F)cc21 | i | i | i | -14 | i | -0.69 | / | /

Screening results (PubChem BioAssay)
